The nature of series [1]: Plasma concentration in Sprague-Dawley rat plasma at 10 mg/kg, iv after 30 mins by LC-MS/MS analysis. Format: ADME, organism-based. The gist of the method:
(§1)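 Healthy male Sprague Dawley rats, n = 3 per time point, given 10 mg/kg IV; brain and plasma sampled at 30, 90 and 180 min post dose; drug levels by LC–MS/MS (plasma ng/ml, brain ng/g). AUC summed from straight-line segments joining the three time points.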

A short description of series [2]: Plasma concentration in Sprague-Dawley rat plasma at 10 mg/kg, iv after 90 mins by LC-MS/MS analysis. Format: ADME, organism-based. The gist of the method: as §1
Series [3] in a line: Plasma concentration in Sprague-Dawley rat plasma at 10 mg/kg, iv after 180 mins by LC-MS/MS analysis. Format: ADME, organism-based. The gist of the method: as §1
The nature of series [4]: Drug level in Sprague-Dawley rat brain at 10 mg/kg, iv after 30 mins by LC-MS/MS analysis. It is filed as ADME, organism-based. Particulars: read-out: Drug uptake. The gist of the method: as §1
Series [5] in a line: Drug level in Sprague-Dawley rat brain at 10 mg/kg, iv after 90 mins by LC-MS/MS analysis. It is filed as ADME, organism-based. As to conditions: read-out: Drug uptake. The gist of the method: as §1
Series [6] can be described thus: Drug level in Sprague-Dawley rat brain at 10 mg/kg, iv after 180 mins by LC-MS/MS analysis. It is filed as ADME, organism-based. Particulars: read-out: Drug uptake. The essentials: as §1
Series [7] is described as follows: Ratio of AUC in brain to plasma of Sprague-Dawley rat at 10 mg/kg, iv after 30 to 180 mins by LC-MS/MS analysis. As to conditions: read-out: Ratio AUC. Format: ADME, organism-based. The essentials: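 Male Sprague Dawley rats (n = 3 per time point) dosed IV at 10 mg/kg; brain and plasma taken 30, 90, 180 min after dosing and assayed by LC–MS/MS; three-point linear-segment AUCs computed; ratio = AUCbrain divided by AUCplasma.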

Series [8] in a line: Ratio of temozolomide AUC to compound AUC for drug level in brain of Sprague-Dawley rat. Format: ADME. Particulars: in vivo.
Series [9] concerns U-87MG ATCC. As to the kind of experiment: Induction of DNA alkylation in human U87MG cells assessed as increase in O6-MedG formation at 10 to 100 uM after 3 hrs by LC-MS/MS analysis. It is filed as cell-based. The essentials: (§2)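 U87 MG cells incubated with 10 or 100 µM for 3 h at 37 °C, washed, lysed; genomic DNA isopropanol-extracted, hydrolysed 30 min at 37 °C with nuclease P1 and alkaline phosphatase (ammonium acetate/ZnCl2, pH 5.3); [H]O6-MedG internal standard added; O6-MedG peak area by LC–MS/MS.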

Series [10] in a line: AUC in Sprague-Dawley rat plasma at 10 mg/kg, iv after 30 to 180 mins by LC-MS/MS analysis. It is filed as ADME, organism-based. As to conditions: in vivo. The essentials: as §1
The nature of series [11]: AUC in Sprague-Dawley rat brain at 10 mg/kg, iv after 30 to 180 mins by LC-MS/MS analysis. It is filed as ADME, organism-based. The gist of the method: as §1
Series [12] is described as follows: Fraction unbound in mouse brain assessed as compound level in insoluble tissue fraction at 10 uM after 1 hr by LC-MS/MS analysis. It is filed as ADME, tissue-based. Particulars: in the assay text read “soluble supernatant fraction” for “insoluble tissue fraction”. The essentials:
(§3)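 Compound at 10 µM incubated 1 h at 37 °C with homogenized mouse brain tissue in HBSS (1% final DMSO); after centrifugation, percent of compound in insoluble tissue fraction and soluble supernatant determined by LC–MS/MS.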

A short description of series [13]: Drug level in mouse brain assessed as compound level in soluble tissue fraction at 10 uM after 1 hr by LC-MS/MS analysis. Format: ADME, tissue-based. The gist of the method:
as §3

Series [14] deals with U-87MG ATCC. The series is described as follows: Induction of DNA alkylation in human U87MG cells assessed as increase in O6-MedG formation at 10 uM after 3 hrs by LC-MS/MS analysis. It is filed as cell-based. The gist of the method:
as §2

Series [15] relates to U-87MG ATCC. As to the kind of experiment: Induction of DNA alkylation in human U87MG cells assessed as increase in N7-MedG formation after 3 hrs by LC-MS/MS analysis. Format: cell-based.
In series [16] the test system is U-87MG ATCC. The series is described as follows: Antitumor activity against human U87MG cells orthotopically xenografted in Harlan nude mouse brain assessed as induction of slow tumor growth at 50 umol/kg, iv administered once daily for 5 days. It is filed as functional, organism-based. The gist of the method:
(§4)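 Orthotopic model: one million luciferase-expressing U87 MG cells surgically implanted into brains of female Harlan nude mice; dosing from day 26 (mean tumor 10.1 mm3), IV in 50% PEG400, once daily ×5; vehicle group dosed IV. Tumor volume by MRI, body weight and mortality tracked; survival followed to day 63, log-rank Mantel–Cox test.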

For series [17], the system named is U-87MG ATCC. As to the kind of experiment: Antitumor activity against human U87MG cells orthotopically xenografted in Harlan nude mouse brain assessed as increase in mouse survival at 50 umol/kg, iv administered once daily for 5 days. Format: functional, organism-based. The essentials: as §4
Background: In xenograft studies the graft and the host belong to different species.

For a further series, the system named is Rattus norvegicus. The series is described as follows: Increase in O6-MedG formation in rat brain at 51.5 to 206 umol/kg, iv measured 3 hrs post dose by LC-MS/MS analysis. Format: functional, organism-based. The essentials:
(§5)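 Rats (n = 1 per compound per dose) dosed IV at 10, 20 and 40 mg/kg; brain collected 3 h post dose; brain drug concentration and O6-MedG (peak area) measured by LC–MS/MS.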

Series [18] can be described thus: Drug level in rat brain at 103 umol/kg, iv measured 3 hrs post dose by LC-MS/MS analysis. Format: ADME, organism-based. Particulars: in vivo. The gist of the method:
as §5

Series [19] in a line: Ratio of AUC in human brain to plasma by reversed-phase HPLC analysis.
Series [20] is described as follows: Ratio of AUC in brain to plasma of Sprague-Dawley rat administered as single dose.
The nature of series [21]: Cytotoxicity against human U87MG cells assessed as inhibition of cell growth at 100 uM after 72 hrs by MTS assay. It is filed as functional, U-87MG ATCC. Particulars: U-87 MG, read-out: GI. The essentials: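 U87 MG cells exposed to 100 µM compound for 72 h; growth read by MTS CellTiter 96 assay; treated-cell mean growth (n = 3) divided by vehicle-treated growth (n = 3, set to 100%); SD of three replicates.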

Series [22] is described as follows: Drug level in rat brain at 106 umol/kg, iv measured 3 hrs post dose by LC-MS/MS analysis. It is filed as ADME, organism-based. Particulars: in vivo. The essentials: as §5

Activity calls are given as the source filed them. The rule behind the calls is not given here.

For `Cc1ccc2[nH]c3c(c2c1)CN(CCNC(=O)c1ncn2c(=O)n(C)nnc12)CC3`, the concentration at 0.5 h in series [1] was 1090 ng/mL; in [4], 1100 ng/g. Also, the values for the concentration at 1.5 h in series [2] and in series [5] were 302 ng/mL and 142 ng/g, respectively. For the same molecule, the results for the concentration at 3 h in series [3] and in series [6] were 99.2 ng/mL and 32.7 ng/g, respectively. For the same molecule, the Kp in series [7] came to 0.75. Besides, in [8], the “Ratio AUC” value is recorded as 7.5. In the series on U-87MG ATCC [9], the result was Active. Also, the AUC came out at 998 ng·h/g in series [10] and 750 ng·h/mL in [11].

With `Cc1ccc2c(c1)c1c(n2CCNC(=O)c2ncn3c(=O)n(C)nnc23)CCN(C)C1`, the concentration at 0.5 h in series [1] came out at 850 ng/mL; in [4] it was 517 ng/g. Further, the concentration at 1.5 h was determined as 387 ng/mL in series [2] and 243 ng/g in series [5]. The concentration at 3 h was determined as 67.1 ng/mL in series [3] and 101 ng/g in [6]. In [7], the Kp came to 0.67. Moreover, the “Ratio AUC” value in series [8] was 8.9. Moreover, the result in the series with U-87MG ATCC [9] was Active. Moreover, the figures for the AUC in series [10] and in [11] were 959 ng·h/g and 638 ng·h/mL, respectively.

As for `NC(=O)c1[nH]cnc1N`, in series [12], the fraction unbound (commonly free concentration divided by total concentration) at 1 h, 10 µM came to 0.48. In addition, the Drug uptake in series [13] is 48%.

For `Cn1nnc2c(C(=O)N3CCc4c(n(C5CC5)c5c(Cl)cc(Cl)cc45)C3)ncn2c1=O`, the values for the concentration at 0.5 h in [1] and in [4] were 531 ng/mL and 4950 ng/g, respectively. In addition, the concentration at 1.5 h in series [2] was determined as 438 ng/mL; in [5] it was 4830 ng/g. In addition, the concentration at 3 h in [3] was found to be 347 ng/mL; in series [6], 3570 ng/g. Besides, the Kp in series [7] was 10.4. Besides, the “Ratio AUC” value in series [8] is 0.5. For the same molecule, the outcome in the series with U-87MG ATCC [14] was Active. Further, the fraction unbound at 1 h, 10 µM in series [12] came out at 0.03. In addition, the Drug uptake in series [13] was found to be 3%. The figures for the AUC in [10] and in [11] were 1070 ng·h/g and 11200 ng·h/mL, respectively.

For `Cn1nnc2c(C(N)=O)ncn2c1=O` [TEMOZOLOMIDE], the concentration at 0.5 h stood at 12800 ng/mL in series [1] and 4210 ng/g in [4]. The concentration at 1.5 h in series [2] is 6480 ng/mL; in [5] it was 2300 ng/g. The concentration at 3 h in series [3] is 3100 ng/mL; in series [6], 912 ng/g. In addition, the Kp in [7] stood at 0.34; in series [19], 20; in series [20], 35. Further, the Activity result with U-87MG ATCC [9] is “Dose-dependent effect”. Also, the result in the series on U-87MG ATCC [15], in the series with U-87MG ATCC [16], with U-87MG ATCC [17] and in the series with Rattus norvegicus was Active. The Drug uptake entry in series [18] is recorded as “Active”; in [13], 50%. The fraction unbound at 1 h, 10 µM in [12] came out at 0.5.

Turning to `Nc1[nH]cnc1C(=O)N1CCc2c(n(C3CC3)c3c(Cl)cc(Cl)cc23)C1`, the fraction unbound at 1 h, 10 µM in series [12] amounted to 0.01. For the same molecule, in series [13], the Drug uptake was 1%.

For `CN1CCc2c(n(CCNC(=O)c3ncn4c(=O)n(C)nnc34)c3ccc(Cl)cc23)C1`, the figures for the concentration at 0.5 h in series [1] and in series [4] were 399 ng/mL and 574 ng/g, respectively. Moreover, the concentration at 1.5 h is 123 ng/mL in [2] and 162 ng/g in [5]. For the same molecule, the concentration at 3 h in [3] was determined as 43.7 ng/mL; in [6], 47.5 ng/g. Further, the Kp in series [7] came out at 1.36. Further, the “Ratio AUC” value in series [8] was determined as 10.8. Also, the fraction unbound at 1 h, 10 µM in [12] stood at 0.11. In addition, the Drug uptake in series [13] was 11%. Moreover, the AUC amounted to 386 ng·h/g in [10] and 525 ng·h/mL in series [11].

Turning to `Cc1ccc2c(c1)c1c(n2C)CN(C(=O)c2nc[nH]c2N)CC1`, in series [12], the fraction unbound at 1 h, 10 µM is 0.01. Besides, the Drug uptake in series [13] was determined as 1%.

On to `Cc1ccc2c(c1)c1c(n2C)CN(C(=O)c2ncn3c(=O)n(C)nnc23)CC1`, for which the figures for the concentration at 0.5 h in series [1] and in series [4] were 483 ng/mL and 2020 ng/g, respectively. For the same molecule, the results for the concentration at 1.5 h in [2] and in series [5] were 256 ng/mL and 945 ng/g, respectively. Further, the concentration at 3 h came to 119 ng/mL in series [3] and 372 ng/g in series [6]. Further, the Kp in [7] was 3.79. In addition, the “Ratio AUC” value in series [8] was found to be 2.3. Moreover, the result in the series on U-87MG ATCC [9] was Active. Besides, the inhibition of growth at 100 µM in series [21] turned out to be 27.3%. The Drug uptake entry in series [22] was “Active”; in series [13] it was 2%. Further, the free fraction (fraction unbound) at 1 h, 10 µM in [12] is 0.02. For the same molecule, the AUC in series [10] worked out at 650 ng·h/g; in series [11], 2470 ng·h/mL.

Turning to `Cc1ccc2c(c1)c1c(n2C)CCN(CCNC(=O)c2ncn3c(=O)n(C)nnc23)C1`, the concentration at 0.5 h in series [1] was 3630 ng/mL; in series [4], 3150 ng/g. In addition, the concentration at 1.5 h in series [2] is 2140 ng/mL; in series [5] it was 1700 ng/g. Besides, the figures for the concentration at 3 h in series [3] and in series [6] were 539 ng/mL and 401 ng/g, respectively. In addition, the Kp in [7] was 0.82. Besides, in series [8], the “Ratio AUC” value is 1.4. Also, in the series on U-87MG ATCC [9], the outcome was Active. Moreover, the AUC in series [10] is 4890 ng·h/g; in [11], 4010 ng·h/mL.

As for `CN1CCc2c(n(CCNC(=O)c3nc[nH]c3N)c3ccc(Cl)cc23)C1`, in series [12], the unbound share (fraction unbound) at 1 h, 10 µM amounted to 0.07. In addition, the Drug uptake in [13] amounted to 7%.

The values above are taken from ChEMBL document CHEMBL3853338 (Bioorg Med Chem Lett, 2016).
